Assay results as given in ChEMBL document CHEMBL1122605, “Synthesis and evaluation of radioiodinated (E)-18-iodo-17-octadecenoic acid as a model iodoalkenyl fatty acid for myocardial imaging” (J Med Chem, 1984).
Several values for one entry are separate records, joined by “and”; a condition that tells them apart may be missing. Equal entries are not always repeated.

Legend:
[1] = tested on: Rattus norvegicus; assay: Distribution of the [125I]-labeled compound in heart tissue of female Fischer 344 rat 5 min after intravenous administration. Value in the parentheses is ratio of distribution in heart and blood; format: ADME, organism-based; settings: in vivo
Summary of the method: (§1)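 Radioiodinated ([125I]) fatty acid formulated in 6% bovine serum albumin solution (10% EtOH), passed through a 0.22-µm filter, injected into a lateral tail vein of female Fischer 344 rats. Tissues taken at set times post-injection; radioactivity expressed as percent injected dose/g tissue (mean, range), with heart:blood ratio calculated from heart and blood values.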

[2] = tested on: Rattus norvegicus; assay: Distribution of the [125I]-labeled compound in heart tissue of female Fischer 344 rat 120 min after intravenous administration. Value in the parentheses is ratio of distribution in heart and blood; format: ADME, organism-based; settings: in vivo, 2 h; summary of the method: as §1
[3] = tested on: Rattus norvegicus; assay: Distribution of the [125I]-labeled compound in heart tissue of female Fischer 344 rat 1 day after intravenous administration.; format: ADME, organism-based; settings: in vivo, 24 h
Summary of the method: (§2)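 Tissues were sampled at the stated times after injection. Radioactivity is expressed as mean (range) percent injected dose/g tissue. Heart:blood ratios were calculated from these tissue values.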

[4] = tested on: Rattus norvegicus; assay: Distribution of the [125I]-labeled compound in heart tissue of female Fischer 344 rat 1 hr after intravenous administration.; format: ADME, organism-based; settings: in vivo; summary of the method: as §2
[5] = tested on: Rattus norvegicus; assay: Distribution of the [125I]-labeled compound in heart tissue of female Fischer 344 rat 2 hr after intravenous administration.; format: ADME, organism-based; settings: in vivo; summary of the method: as §2
[6] = tested on: Rattus norvegicus; assay: Distribution of the [125I]-labeled compound in heart tissue of female Fischer 344 rat 30 min after intravenous administration.; format: ADME, organism-based; settings: in vivo, 0.5 h; summary of the method: as §2
[7] = tested on: Rattus norvegicus; assay: Distribution of the [125I]-labeled compound in heart tissue of female Fischer 344 rat 4 hr after intravenous administration.; format: ADME, organism-based; settings: in vivo; summary of the method: as §2
[8] = tested on: Rattus norvegicus; assay: Distribution of the [125I]-labeled compound in heart tissue of female Fischer 344 rat 5 min after intravenous administration.; format: ADME, organism-based; settings: in vivo; summary of the method: as §2
[9] = tested on: Rattus norvegicus; assay: Distribution of the [125I]-labeled compound in kidney of female Fischer 344 rat 1 day after intravenous administration.; format: ADME, organism-based; settings: in vivo, 24 h; summary of the method: as §2
[10] = tested on: Rattus norvegicus; assay: Distribution of the [125I]-labeled compound in blood of female Fischer 344 rat 1 day after intravenous administration.; format: ADME, organism-based; settings: in vivo, 24 h; summary of the method: as §2
[11] = tested on: Rattus norvegicus; assay: Distribution of the [125I]-labeled compound in blood of female Fischer 344 rat 1 hr after intravenous administration.; format: ADME, organism-based; settings: in vivo; summary of the method: as §2
[12] = tested on: Rattus norvegicus; assay: Distribution of the [125I]-labeled compound in blood of female Fischer 344 rat 2 hr after intravenous administration.; format: ADME, organism-based; settings: in vivo; summary of the method: as §2
[13] = tested on: Rattus norvegicus; assay: Distribution of the [125I]-labeled compound in blood of female Fischer 344 rat 30 min after intravenous administration.; format: ADME, organism-based; settings: in vivo, 0.5 h; summary of the method: as §2
[14] = tested on: Rattus norvegicus; assay: Distribution of the [125I]-labeled compound in blood of female Fischer 344 rat 4 hr after intravenous administration.; format: ADME, organism-based; settings: in vivo; summary of the method: as §2
[15] = tested on: Rattus norvegicus; assay: Distribution of the [125I]-labeled compound in blood of female Fischer 344 rat 5 min after intravenous administration.; format: ADME, organism-based; settings: in vivo; summary of the method: as §2
[16] = tested on: Rattus norvegicus; assay: Ratio of the distribution of [125I]-labeled compound in heart/blood of female Fischer 344 rat 4 hr after intravenous administration.; format: ADME, organism-based; settings: other tissue; summary of the method: as §2
[17] = tested on: Rattus norvegicus; assay: Ratio of the distribution of [125I]-labeled compound in heart/blood of female Fischer 344 rat 5 min after intravenous administration.; format: ADME, organism-based; settings: in vivo; summary of the method: as §2
[18] = tested on: Rattus norvegicus; assay: Distribution of the [125I]-labeled compound in kidney of female Fischer 344 rat 1 hr after intravenous administration.; format: ADME, organism-based; settings: in vivo; summary of the method: as §2
[19] = tested on: Rattus norvegicus; assay: Distribution of the [125I]-labeled compound in kidney of female Fischer 344 rat 2 hr after intravenous administration.; format: ADME, organism-based; settings: in vivo; summary of the method: as §2
[20] = tested on: Rattus norvegicus; assay: Distribution of the [125I]-labeled compound in kidney of female Fischer 344 rat 30 min after intravenous administration.; format: ADME, organism-based; settings: in vivo, 0.5 h; summary of the method: as §2
[21] = tested on: Rattus norvegicus; assay: Distribution of the [125I]-labeled compound in kidney of female Fischer 344 rat 4 hr after intravenous administration.; format: ADME, organism-based; settings: in vivo; summary of the method: as §2
[22] = tested on: Rattus norvegicus; assay: Distribution of the [125I]-labeled compound in kidney of female Fischer 344 rat 5 min after intravenous administration.; format: ADME, organism-based; settings: in vivo; summary of the method: as §2
[23] = tested on: Rattus norvegicus; assay: Distribution of the [125I]-labeled compound in liver of female Fischer 344 rat 1 day after intravenous administration.; format: ADME, organism-based; settings: in vivo, 24 h; summary of the method: as §2
[24] = tested on: Rattus norvegicus; assay: Distribution of the [125I]-labeled compound in liver of female Fischer 344 rat 1 hr after intravenous administration.; format: ADME, organism-based; settings: in vivo; summary of the method: as §2
[25] = tested on: Rattus norvegicus; assay: Distribution of the [125I]-labeled compound in liver of female Fischer 344 rat 2 hr after intravenous administration.; format: ADME, organism-based; settings: in vivo; summary of the method: as §2
[26] = tested on: Rattus norvegicus; assay: Distribution of the [125I]-labeled compound in liver of female Fischer 344 rat 30 min after intravenous administration.; format: ADME, organism-based; settings: in vivo, 0.5 h; summary of the method: as §2
[27] = tested on: Rattus norvegicus; assay: Distribution of the [125I]-labeled compound in liver of female Fischer 344 rat 4 hr after intravenous administration.; format: ADME, organism-based; settings: in vivo; summary of the method: as §2
[28] = tested on: Rattus norvegicus; assay: Distribution of the [125I]-labeled compound in liver of female Fischer 344 rat 5 min after intravenous administration.; format: ADME, organism-based; settings: in vivo; summary of the method: as §2
[29] = tested on: Rattus norvegicus; assay: Distribution of the [125I]-labeled compound in lungs of female Fischer 344 rat 1 day after intravenous administration.; format: ADME, organism-based, Lung; settings: in vivo, 24 h; summary of the method: as §2
[30] = tested on: Rattus norvegicus; assay: Distribution of the [125I]-labeled compound in lungs of female Fischer 344 rat 1 hr after intravenous administration.; format: ADME, organism-based, Lung; settings: in vivo; summary of the method: as §2
[31] = tested on: Rattus norvegicus; assay: Distribution of the [125I]-labeled compound in lungs of female Fischer 344 rat 5 min after intravenous administration.; format: ADME, organism-based, Lung; settings: in vivo; summary of the method: as §2
[32] = tested on: Rattus norvegicus; assay: Distribution of the [125I]-labeled compound in thyroid of female Fischer 344 rat 1 day after intravenous administration.; format: ADME, organism-based, Thyroid gland; settings: in vivo, 24 h; summary of the method: as §2
[33] = tested on: Rattus norvegicus; assay: Distribution of the [125I]-labeled compound in thyroid of female Fischer 344 rat 1 hr after intravenous administration.; format: ADME, organism-based, Thyroid gland; settings: in vivo; summary of the method: as §2
[34] = tested on: Rattus norvegicus; assay: Distribution of the [125I]-labeled compound in thyroid of female Fischer 344 rat 2 hr after intravenous administration.; format: ADME, organism-based, Thyroid gland; settings: in vivo; summary of the method: as §2
[35] = tested on: Rattus norvegicus; assay: Distribution of the [125I]-labeled compound in thyroid of female Fischer 344 rat 30 min after intravenous administration.; format: ADME, organism-based, Thyroid gland; settings: in vivo, 0.5 h; summary of the method: as §2
[36] = tested on: Rattus norvegicus; assay: Distribution of the [125I]-labeled compound in thyroid of female Fischer 344 rat 4 hr after intravenous administration.; format: ADME, organism-based, Thyroid gland; settings: in vivo; summary of the method: as §2
[37] = tested on: Rattus norvegicus; assay: Distribution of the [125I]-labeled compound in thyroid of female Fischer 344 rat 5 min after intravenous administration.; format: ADME, organism-based, Thyroid gland; settings: in vivo; summary of the method: as §2
[38] = tested on: Rattus norvegicus; assay: Ratio of the distribution of [125I]-labeled compound in heart/blood of female Fischer 344 rat 1 hr after intravenous administration.; format: ADME, organism-based; settings: other tissue; summary of the method: as §2
[39] = tested on: Rattus norvegicus; assay: Ratio of the distribution of [125I]-labeled compound in heart/blood of female Fischer 344 rat 2 hr after intravenous administration.; format: ADME, organism-based; settings: other tissue; summary of the method: as §2
[40] = tested on: Rattus norvegicus; assay: Distribution of the [125I]-labeled compound in lungs of female Fischer 344 rat 30 min after intravenous administration.; format: ADME, organism-based, Lung; settings: in vivo, 0.5 h; summary of the method: as §2
[41] = tested on: Rattus norvegicus; assay: Ratio of the distribution of [125I]-labeled compound in heart/blood of female Fischer 344 rat 1 day after intravenous administration.; format: ADME, organism-based; settings: other tissue, 24 h; summary of the method: as §2

SMILES: O=C(O)CCCCC[Te]CCCCCCCCC/C=C/I
- Injected dose/g tissue [1]: 3.5%
- Injected dose/g tissue [2]: 2.9%

SMILES: O=C(O)CCCCCCCCCCC[Te]CCC/C=C/I
- Injected dose/g tissue [1]: 1.5%
- Injected dose/g tissue [2]: 1%

SMILES: O=C(O)CCC[Te]CCCCCCCCCCC/C=C/I
- Injected dose/g tissue [1]: 3.9%
- Injected dose/g tissue [2]: 3.6%

SMILES: O=C(O)CCCCCCC[Te]CCCCCCC/C=C/I
- Injected dose/g tissue [1]: 4.8%
- Injected dose/g tissue [2]: 3.9%

SMILES: O=C(O)CCCCCCCCCCCCCCC/C=C/I
- Injected dose/g tissue [3]: 0.32%
- Injected dose/g tissue [4]: 2.09%
- Injected dose/g tissue [5]: 1.72%
- Injected dose/g tissue [6]: 2.69%
- Injected dose/g tissue [7]: 0.94%
- Injected dose/g tissue [8]: 3.17%
- Injected dose/g tissue [9]: 0.32%
- Injected dose/g tissue [10]: 0.07%
- Injected dose/g tissue [11]: 0.28%
- Injected dose/g tissue [12]: 0.28%
- Injected dose/g tissue [13]: 0.4%
- Injected dose/g tissue [14]: 0.27%
- Injected dose/g tissue [15]: 0.3%
- Heart/blood ratio [16]: 3.5
- ratio [17]: 10.6 and 6.7
- Injected dose/g tissue [18]: 0.62%
- Injected dose/g tissue [19]: 0.63%
- Injected dose/g tissue [20]: 0.7%
- Injected dose/g tissue [21]: 0.55%
- Injected dose/g tissue [22]: 0.82%
- Injected dose/g tissue [23]: 0.6%
- Injected dose/g tissue [24]: 4.83%
- Injected dose/g tissue [25]: 4.04%
- Injected dose/g tissue [26]: 7.81%
- Injected dose/g tissue [27]: 3.08%
- Injected dose/g tissue [28]: 8.65%
- Injected dose/g tissue [29]: 0.59%
- Injected dose/g tissue [30]: 0.82%
- Injected dose/g tissue [31]: 1.02%
- Injected dose/g tissue [32]: 350%
- Injected dose/g tissue [33]: 27.18%
- Injected dose/g tissue [34]: 61%
- Injected dose/g tissue [35]: 20.88%
- Injected dose/g tissue [36]: 153%
- Injected dose/g tissue [37]: 9.29%
- Heart/blood ratio [38]: 7.6
- Heart/blood ratio [39]: 6.6
- Injected dose/g tissue [40]: 1.03%
- Heart/blood ratio [41]: 4.8

SMILES: O=C(O)CCCCCCCCC[Te]CCCCC/C=C/I
- Injected dose/g tissue [1]: 3.1%
- Injected dose/g tissue [2]: 3.8%
